Results taken from ChEMBL document CHEMBL1955763, “Antimicrobial activity of sulfonamides containing 5-chloro-2-hydroxybenzaldehyde and 5-chloro-2-hydroxybenzoic acid scaffold” (Eur J Med Chem, 2012).
Values after ≈ are worked out from the molar mass of the structure shown.

How the values were obtained:
Format in all cases: functional
[1] = system: Mycobacterium avium; test: Antimycobacterial activity against isoniazid-, rifampicin-, ofloxacin-, ethambutol-resistant Mycobacterium avium 330/88 after 21 days; conditions: 330/88, 504 h
Summary of the method: (§1)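 Micromethod in Sula semisynthetic medium, with compounds added as DMSO solutions over a two-fold series from 1000 down to 1. Inoculum for M. avium 330/88 was a 10⁻⁵ dilution. Plates were incubated at 37 °C and MIC was read after 14 and 21 days.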

[2] = system: Mycobacterium kansasii; test: Antimycobacterial activity against Mycobacterium kansasii 235/80 after 14 days; conditions: 235/80, 336 h
Summary of the method: (§2)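 Micromethod MIC in Sula semisynthetic medium, with compounds added as DMSO solutions at […]. Incubation at 37 °C. Inocula: M. kansasii 235/80 at dilution 10⁻⁴, clinical isolate 6509/96 at 10⁻⁵.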

[3] = system: Mycobacterium tuberculosis; test: Antimycobacterial activity against Mycobacterium tuberculosis H37Rv 331/88 after 21 days; conditions: H37Rv 331/88, 504 h; summary of the method: as §1
[4] = system: Mycobacterium tuberculosis; test: Antimycobacterial activity against Mycobacterium tuberculosis H37Rv 331/88 after 14 days; conditions: H37Rv 331/88, 336 h
[5] = system: Mycobacterium kansasii; test: Antimycobacterial activity against Mycobacterium kansasii 6509/96 after 14 days; conditions: 6509/96, 336 h; summary of the method: as §2
[6] = system: Mycobacterium kansasii; test: Antimycobacterial activity against Mycobacterium kansasii 235/80 after 21 days; conditions: 235/80, 504 h; summary of the method: as §2
[7] = system: Mycobacterium kansasii; test: Antimycobacterial activity against Mycobacterium kansasii 235/80 after 7 days; conditions: 235/80, 168 h; summary of the method: as §2
[8] = system: Mycobacterium kansasii; test: Antimycobacterial activity against Mycobacterium kansasii 6509/96 after 21 days; conditions: 6509/96, 504 h; summary of the method: as §2
[9] = system: Mycobacterium avium; test: Antimycobacterial activity against isoniazid-, rifampicin-, ofloxacin-, ethambutol-resistant Mycobacterium avium 330/88 after 14 days; conditions: 330/88, 336 h; summary of the method: as §1
[10] = system: Mycobacterium kansasii; test: Antimycobacterial activity against Mycobacterium kansasii 6509/96 after 7 days; conditions: 6509/96, 168 h; summary of the method: as §2
[11] = system: Staphylococcus aureus; test: Antibacterial activity against methicillin-resistant Staphylococcus aureus H 5996/08 after 24 hrs by broth microdilution method; conditions: H 5996/08, 24 h
Summary of the method: (§3)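 Microdilution broth method modified from M07-A07, in Mueller-Hinton broth at pH 7.4 (±0.2). Compounds were dissolved in DMSO. Inoculum was made in sterile water to 0.5 McFarland (1.5 × 10⁸ CFU/mL). MIC was taken as IC₉₀, meaning ≥90% growth reduction versus the drug-free control. Growth was read visually and by absorbance at 540 nm.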

[12] = system: Staphylococcus aureus; test: Antibacterial activity against Staphylococcus aureus CCM 4516/08 after 24 hrs by broth microdilution method; conditions: CCM 4516/08, 24 h; summary of the method: as §3
[13] = system: Staphylococcus aureus; test: Antibacterial activity against Staphylococcus aureus CCM 4516/08 after 48 hrs by broth microdilution method; conditions: CCM 4516/08, 48 h
Summary of the method: (§4)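 Broth microdilution modified from standard M07-A07 in Mueller-Hinton broth at pH 7.4 (±0.2). Compounds were dissolved in DMSO. Inoculum in sterile water was adjusted to 0.5 McFarland (1.5 × 10⁸ CFU/mL). MIC was taken as IC₉₀, i.e. ≥90% growth reduction versus control, read visually and spectrophotometrically at 540 nm.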

[14] = system: Staphylococcus epidermidis; test: Antibacterial activity against methicillin-resistant Staphylococcus epidermidis H 6966/08 after 24 hrs by broth microdilution method; conditions: H 6966/08, 24 h; summary of the method: as §3
[15] = system: Staphylococcus epidermidis; test: Antibacterial activity against methicillin-resistant Staphylococcus epidermidis H 6966/08 after 48 hrs by broth microdilution method; conditions: H 6966/08, 48 h; summary of the method: as §3
[16] = system: Staphylococcus aureus; test: Antibacterial activity against methicillin-resistant Staphylococcus aureus H 5996/08 after 48 hrs by broth microdilution method; conditions: H 5996/08, 48 h; summary of the method: as §3
[17] = system: Trichophyton mentagrophytes; test: Antifungal activity against Trichophyton mentagrophytes 445 after 24 hrs by broth microdilution method; conditions: Trichophyton mentagrophytes, 445, 24 h
[18] = system: Lichtheimia corymbifera; test: Antifungal activity against Absidia corymbifera 272 after 24 hrs by broth microdilution method; conditions: Lichtheimia corymbifera, 272, 24 h
Summary of the method: (§5)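 Microdilution broth per CLSI M27-A3 (yeasts) or M38-A2 (moulds) in RPMI 1640 with glutamine, buffered to pH 7.0 with 0.165 mol MOPS. Compounds were in DMSO. Final inoculum was 5 × 10³ ± 0.2 CFU/mL. Other conditions matched the antibacterial assay, with MIC as IC₉₀ read visually and at 540 nm. Determined twice, in duplicate.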

[19] = system: Candida tropicalis; test: Antifungal activity against Candida tropicalis 156 after 24 hrs by broth microdilution method; conditions: Candida tropicalis, 156, 24 h; summary of the method: as §5
[20] = system: Candida albicans; test: Antifungal activity against Candida albicans ATCC 44857 after 24 hrs by broth microdilution method; conditions: ATCC 44857, 24 h; summary of the method: as §5
[21] = system: Aspergillus fumigatus; test: Antifungal activity against Aspergillus fumigatus 231 after 24 hrs by broth microdilution method; conditions: Aspergillus fumigatus, 231, 24 h; summary of the method: as §5
[22] = system: Pichia kudriavzevii; test: Antifungal activity against Candida krusei E58 after 24 hrs by broth microdilution method; conditions: E58, 24 h; summary of the method: as §5
[23] = system: Trichosporon asahii; test: Antifungal activity against Trichosporon asahii 1188 after 24 hrs by broth microdilution method; conditions: Trichosporon asahii, 1188, 24 h; summary of the method: as §5
[24] = system: Nakaseomyces glabratus; test: Antifungal activity against Candida glabrata 20/I after 24 hrs by broth microdilution method; summary of the method: as §5
[25] = system: Escherichia coli; test: Antibacterial activity against Escherichia coli CCM 4517 after 24 hrs by broth microdilution method; conditions: CCM 4517, 24 h; summary of the method: as §4

SMILES	MIC [1]	MIC [2]	MIC [3]	MIC [4]	MIC [5]	MIC [6]	MIC [7]	MIC [8]	MIC [9]	MIC [10]	MIC [11]	MIC [12]	MIC [13]	MIC [14]	MIC [15]	MIC [16]	MIC [17]	MIC [18]	MIC [19]	MIC [20]	also measured
NNC(=O)c1ccncc1 [ISONIAZID]	> 250 µM	> 250 µM	1 µM (≈ 0.137 µg/mL)	0.5 µM (≈ 0.0686 µg/mL)	4 µM (≈ 0.549 µg/mL)	> 250 µM	> 250 µM	8 µM (≈ 1.1 µg/mL)	> 250 µM	4 µM (≈ 0.549 µg/mL)	–	–	–	–	–	–	–	–	–	–	–
Nc1ccc(S(=O)(=O)Nc2ncccn2)cc1 [SULFADIAZINE]	62.5 µM (≈ 15.6 µg/mL)	16 µM (≈ 4 µg/mL)	62.5 µM (≈ 15.6 µg/mL)	32 µM (≈ 8.01 µg/mL)	8 µM (≈ 2 µg/mL)	32 µM (≈ 8.01 µg/mL)	16 µM (≈ 4 µg/mL)	8 µM (≈ 2 µg/mL)	62.5 µM (≈ 15.6 µg/mL)	8 µM (≈ 2 µg/mL)	500 µM (≈ 125 µg/mL)	500 µM (≈ 125 µg/mL)	> 500 µM	> 500 µM	> 500 µM	> 500 µM	–	–	–	–	–
Cc1cc(NS(=O)(=O)c2ccc(NC(=O)c3cccc(Cl)c3)cc2)no1	500 µM (≈ 196 µg/mL)	8 µM (≈ 3.13 µg/mL)	500 µM (≈ 196 µg/mL)	500 µM (≈ 196 µg/mL)	8 µM (≈ 3.13 µg/mL)	8 µM (≈ 3.13 µg/mL)	2 µM (≈ 0.784 µg/mL)	8 µM (≈ 3.13 µg/mL)	500 µM (≈ 196 µg/mL)	8 µM (≈ 3.13 µg/mL)	> 500 µM	> 500 µM	> 500 µM	> 500 µM	> 500 µM	> 500 µM	500 µM (≈ 196 µg/mL)	500 µM (≈ 196 µg/mL)	500 µM (≈ 196 µg/mL)	500 µM (≈ 196 µg/mL)	MIC [21]: 500 µM (≈ 196 µg/mL); MIC [22]: 500 µM (≈ 196 µg/mL); MIC [23]: 500 µM (≈ 196 µg/mL); MIC [24]: 500 µM (≈ 196 µg/mL)
Cc1cc(NS(=O)(=O)c2ccc(/N=C/c3cccc(Cl)c3)cc2)no1	62.5 µM (≈ 23.5 µg/mL)	8 µM (≈ 3.01 µg/mL)	125 µM (≈ 47 µg/mL)	62.5 µM (≈ 23.5 µg/mL)	4 µM (≈ 1.5 µg/mL)	8 µM (≈ 3.01 µg/mL)	4 µM (≈ 1.5 µg/mL)	4 µM (≈ 1.5 µg/mL)	32 µM (≈ 12 µg/mL)	4 µM (≈ 1.5 µg/mL)	31.2 µM (≈ 11.7 µg/mL)	31.2 µM (≈ 11.7 µg/mL)	62.5 µM (≈ 23.5 µg/mL)	> 500 µM	> 500 µM	62.5 µM (≈ 23.5 µg/mL)	500 µM (≈ 188 µg/mL)	500 µM (≈ 188 µg/mL)	500 µM (≈ 188 µg/mL)	500 µM (≈ 188 µg/mL)	MIC [21]: 500 µM (≈ 188 µg/mL); MIC [22]: 500 µM (≈ 188 µg/mL); MIC [23]: 500 µM (≈ 188 µg/mL); MIC [24]: 500 µM (≈ 188 µg/mL)
Cc1cc(C)nc(NS(=O)(=O)c2ccc(/N=C/c3cc(Cl)ccc3O)cc2)n1	125 µM (≈ 52.1 µg/mL)	125 µM (≈ 52.1 µg/mL)	500 µM (≈ 208 µg/mL)	250 µM (≈ 104 µg/mL)	125 µM (≈ 52.1 µg/mL)	250 µM (≈ 104 µg/mL)	62.5 µM (≈ 26.1 µg/mL)	250 µM (≈ 104 µg/mL)	62.5 µM (≈ 26.1 µg/mL)	125 µM (≈ 52.1 µg/mL)	125 µM (≈ 52.1 µg/mL)	250 µM (≈ 104 µg/mL)	500 µM (≈ 208 µg/mL)	> 500 µM	> 500 µM	250 µM (≈ 104 µg/mL)	> 125 µM	> 125 µM	> 125 µM	> 125 µM	MIC [21]: > 125 µM; MIC [22]: > 125 µM; MIC [23]: > 125 µM; MIC [24]: > 125 µM; MIC [25]: 500 µM (≈ 208 µg/mL)
Cc1cc(C)nc(NS(=O)(=O)c2ccc(N)cc2)n1 [SULFAMETHAZINE]	62.5 µM (≈ 17.4 µg/mL)	32 µM (≈ 8.91 µg/mL)	125 µM (≈ 34.8 µg/mL)	62.5 µM (≈ 17.4 µg/mL)	16 µM (≈ 4.45 µg/mL)	125 µM (≈ 34.8 µg/mL)	16 µM (≈ 4.45 µg/mL)	32 µM (≈ 8.91 µg/mL)	32 µM (≈ 8.91 µg/mL)	16 µM (≈ 4.45 µg/mL)	500 µM (≈ 139 µg/mL)	500 µM (≈ 139 µg/mL)	> 500 µM	> 500 µM	> 500 µM	> 500 µM	–	–	–	–	–
O=C(Nc1ccc(S(=O)(=O)Nc2nccs2)cc1)c1cc(Cl)ccc1O	250 µM (≈ 102 µg/mL)	16 µM (≈ 6.56 µg/mL)	250 µM (≈ 102 µg/mL)	250 µM (≈ 102 µg/mL)	8 µM (≈ 3.28 µg/mL)	16 µM (≈ 6.56 µg/mL)	8 µM (≈ 3.28 µg/mL)	8 µM (≈ 3.28 µg/mL)	250 µM (≈ 102 µg/mL)	8 µM (≈ 3.28 µg/mL)	> 125 µM	> 125 µM	> 125 µM	> 125 µM	> 125 µM	> 125 µM	> 125 µM	> 125 µM	> 125 µM	> 125 µM	MIC [21]: > 125 µM; MIC [22]: > 125 µM; MIC [23]: > 125 µM; MIC [24]: > 125 µM
O=C(Nc1ccc(S(=O)(=O)Nc2ncccn2)cc1)c1cc(Cl)ccc1O	62.5 µM (≈ 25.3 µg/mL)	8 µM (≈ 3.24 µg/mL)	250 µM (≈ 101 µg/mL)	125 µM (≈ 50.6 µg/mL)	8 µM (≈ 3.24 µg/mL)	16 µM (≈ 6.48 µg/mL)	4 µM (≈ 1.62 µg/mL)	8 µM (≈ 3.24 µg/mL)	62.5 µM (≈ 25.3 µg/mL)	4 µM (≈ 1.62 µg/mL)	31.2 µM (≈ 12.7 µg/mL)	125 µM (≈ 50.6 µg/mL)	125 µM (≈ 50.6 µg/mL)	> 500 µM	> 500 µM	31.2 µM (≈ 12.7 µg/mL)	–	–	–	–	–
